{"source": "ChEMBL document CHEMBL4017520", "about": "“Discovery, Structure-Activity Relationship, and Antiparkinsonian Effect of a Potent and Brain-Penetrant Chemical Series of Positive Allosteric Modulators of Metabotropic Glutamate Receptor 4” (J Med Chem, 2017)", "key": {"Rattus norvegicus [1]": {"species_on_record": "Rattus norvegicus", "test": "Activity at AMPA glutamate receptor in rat cerebral cortex at 10 uM", "how_it_was_run": "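Inhibition of orthosteric ligand binding to NMDA, AMPA and kainate receptors on rat cerebral cortex membranes, tested up to 10 μM.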"}, "[2]": {"biological_target": "D(1A) dopamine receptor (Homo sapiens) (UniProt P21728)", "sequence (P21728 whole entry)": "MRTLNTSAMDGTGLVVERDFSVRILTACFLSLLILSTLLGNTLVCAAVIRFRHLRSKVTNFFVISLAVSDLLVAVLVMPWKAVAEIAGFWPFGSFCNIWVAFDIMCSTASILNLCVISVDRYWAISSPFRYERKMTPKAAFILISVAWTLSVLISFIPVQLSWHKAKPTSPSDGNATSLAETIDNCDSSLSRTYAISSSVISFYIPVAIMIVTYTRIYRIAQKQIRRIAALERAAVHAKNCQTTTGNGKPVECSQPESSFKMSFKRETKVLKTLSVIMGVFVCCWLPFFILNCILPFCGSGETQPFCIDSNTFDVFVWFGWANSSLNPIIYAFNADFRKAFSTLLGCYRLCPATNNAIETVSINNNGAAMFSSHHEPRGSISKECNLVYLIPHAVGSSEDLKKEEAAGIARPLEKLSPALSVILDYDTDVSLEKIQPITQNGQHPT", "test": "Positive allosteric modulation of D1 receptor (unknown origin) at 10 uM"}, "[3]": {"biological_target": "Receptor-type tyrosine-protein kinase FLT3 (Homo sapiens) (UniProt P36888)", "sequence (P36888 whole entry)": "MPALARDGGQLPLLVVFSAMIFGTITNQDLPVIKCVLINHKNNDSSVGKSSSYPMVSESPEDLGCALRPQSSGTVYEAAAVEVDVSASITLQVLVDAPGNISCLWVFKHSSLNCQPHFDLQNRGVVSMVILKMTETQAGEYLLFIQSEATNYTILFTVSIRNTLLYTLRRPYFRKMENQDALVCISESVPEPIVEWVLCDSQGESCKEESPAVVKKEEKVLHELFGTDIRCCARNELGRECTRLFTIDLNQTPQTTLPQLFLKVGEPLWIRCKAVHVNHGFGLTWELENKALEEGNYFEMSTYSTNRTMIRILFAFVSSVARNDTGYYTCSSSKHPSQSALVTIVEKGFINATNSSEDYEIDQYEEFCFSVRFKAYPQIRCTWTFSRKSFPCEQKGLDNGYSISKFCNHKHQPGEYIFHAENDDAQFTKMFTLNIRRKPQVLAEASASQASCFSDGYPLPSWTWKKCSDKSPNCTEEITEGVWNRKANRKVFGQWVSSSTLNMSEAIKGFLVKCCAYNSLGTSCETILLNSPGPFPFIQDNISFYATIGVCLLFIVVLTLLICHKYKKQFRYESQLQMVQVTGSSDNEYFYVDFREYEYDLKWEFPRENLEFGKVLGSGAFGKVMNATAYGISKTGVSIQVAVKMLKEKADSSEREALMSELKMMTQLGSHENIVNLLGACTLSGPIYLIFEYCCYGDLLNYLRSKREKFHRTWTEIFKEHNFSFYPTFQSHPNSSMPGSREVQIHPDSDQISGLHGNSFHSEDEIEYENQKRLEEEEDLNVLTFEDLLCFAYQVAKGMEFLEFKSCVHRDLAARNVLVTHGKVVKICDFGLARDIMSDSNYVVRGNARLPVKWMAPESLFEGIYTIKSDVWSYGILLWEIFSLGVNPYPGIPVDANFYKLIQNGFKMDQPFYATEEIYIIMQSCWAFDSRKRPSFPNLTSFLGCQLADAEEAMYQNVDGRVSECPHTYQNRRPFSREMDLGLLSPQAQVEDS", "test": "Inhibition of Flt3 (unknown origin) at 10 uM relative to control"}, "[4]": {"biological_target": "D(1A) dopamine receptor (Homo sapiens) (UniProt P21728)", "test": "Agonist activity at D1 receptor (unknown origin) at 10 uM"}, "[5]": {"biological_target": "D(2) dopamine receptor (Homo sapiens) (UniProt P14416)", "sequence (P14416 whole entry)": "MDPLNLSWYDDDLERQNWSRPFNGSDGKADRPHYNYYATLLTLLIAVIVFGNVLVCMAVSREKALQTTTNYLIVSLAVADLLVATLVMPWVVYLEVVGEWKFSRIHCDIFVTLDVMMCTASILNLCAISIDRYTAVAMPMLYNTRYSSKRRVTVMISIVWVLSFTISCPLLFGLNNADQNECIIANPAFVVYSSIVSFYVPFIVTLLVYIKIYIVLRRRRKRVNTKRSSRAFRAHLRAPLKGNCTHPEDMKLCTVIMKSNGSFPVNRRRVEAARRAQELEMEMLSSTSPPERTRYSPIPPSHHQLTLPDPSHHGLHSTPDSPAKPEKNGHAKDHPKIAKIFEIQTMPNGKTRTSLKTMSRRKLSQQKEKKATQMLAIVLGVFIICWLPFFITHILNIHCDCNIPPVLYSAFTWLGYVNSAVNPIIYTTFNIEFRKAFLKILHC", "test": "Agonist activity at D2L receptor (unknown origin) at 10 uM"}, "[6]": {"biological_target": "Adenosine receptor A2a (Homo sapiens) (UniProt P29274)", "sequence (P29274 whole entry)": "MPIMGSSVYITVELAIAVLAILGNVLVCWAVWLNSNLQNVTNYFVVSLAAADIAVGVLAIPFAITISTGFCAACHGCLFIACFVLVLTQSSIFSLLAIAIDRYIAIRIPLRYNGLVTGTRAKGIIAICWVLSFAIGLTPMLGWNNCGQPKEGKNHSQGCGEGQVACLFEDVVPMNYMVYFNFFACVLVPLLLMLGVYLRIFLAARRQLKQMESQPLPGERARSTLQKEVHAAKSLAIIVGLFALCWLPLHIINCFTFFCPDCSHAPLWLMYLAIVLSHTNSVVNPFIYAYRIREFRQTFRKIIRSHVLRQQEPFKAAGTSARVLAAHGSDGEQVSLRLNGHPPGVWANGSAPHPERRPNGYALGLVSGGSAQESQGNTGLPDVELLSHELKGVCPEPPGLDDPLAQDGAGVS", "test": "Antagonist activity at A2A receptor (unknown origin) at 10 uM"}, "[7]": {"biological_target": "Metabotropic glutamate receptor 4 (Homo sapiens, UniProt Q14833)", "sequence (Q14833 whole entry)": "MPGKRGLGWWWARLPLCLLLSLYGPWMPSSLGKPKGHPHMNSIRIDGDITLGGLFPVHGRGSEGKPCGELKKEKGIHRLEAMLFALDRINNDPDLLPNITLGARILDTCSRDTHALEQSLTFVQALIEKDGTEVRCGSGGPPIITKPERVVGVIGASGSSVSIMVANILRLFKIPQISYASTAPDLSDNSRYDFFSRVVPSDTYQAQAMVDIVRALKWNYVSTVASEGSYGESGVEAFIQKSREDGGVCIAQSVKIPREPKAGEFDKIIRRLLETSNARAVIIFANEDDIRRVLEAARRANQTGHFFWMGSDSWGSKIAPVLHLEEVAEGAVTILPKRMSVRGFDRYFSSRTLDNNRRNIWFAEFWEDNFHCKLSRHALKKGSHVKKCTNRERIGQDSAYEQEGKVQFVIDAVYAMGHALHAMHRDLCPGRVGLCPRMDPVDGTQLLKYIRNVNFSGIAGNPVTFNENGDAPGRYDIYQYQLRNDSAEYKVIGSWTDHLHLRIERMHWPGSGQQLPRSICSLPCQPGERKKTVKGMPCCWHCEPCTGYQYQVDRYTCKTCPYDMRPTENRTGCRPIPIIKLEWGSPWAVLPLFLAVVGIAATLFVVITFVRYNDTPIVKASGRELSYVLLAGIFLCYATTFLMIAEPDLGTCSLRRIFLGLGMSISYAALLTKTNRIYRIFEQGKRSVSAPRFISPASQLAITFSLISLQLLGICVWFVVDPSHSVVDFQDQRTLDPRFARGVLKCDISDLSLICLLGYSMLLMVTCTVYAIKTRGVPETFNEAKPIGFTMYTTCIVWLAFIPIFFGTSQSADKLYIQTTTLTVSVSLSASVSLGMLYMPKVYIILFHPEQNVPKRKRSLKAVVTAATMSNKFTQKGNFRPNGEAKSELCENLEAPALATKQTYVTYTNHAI", "test": "Positive allosteric modulation of recombinant human mGlu4 receptor expressed in HEK293 cells co-expressing chimeric Gi/Gq assessed as increase in EC20 glutamate-induced calcium flux preincubated for 10 mins followed by glutamate addition measured for 3 mins by Fluo4-AM dye based fluorescence assay relative to control", "type": "functional, cell-based"}, "Homo sapiens": {"species_on_record": "Homo sapiens", "test": "Selectivity ratio of compound effect for positive allosteric modulation of recombinant human mGlu4 receptor to compound effect for activity at human mGlu6 receptor"}, "[8]": {"biological_target": "Adenosine receptor A2a (Homo sapiens) (UniProt P29274)", "test": "Positive allosteric modulation of A2A receptor (unknown origin) at 10 uM"}, "[9]": {"biological_target": "Interleukin-1 receptor-associated kinase 4 (Homo sapiens) (UniProt Q9NWZ3)", "sequence (Q9NWZ3 whole entry)": "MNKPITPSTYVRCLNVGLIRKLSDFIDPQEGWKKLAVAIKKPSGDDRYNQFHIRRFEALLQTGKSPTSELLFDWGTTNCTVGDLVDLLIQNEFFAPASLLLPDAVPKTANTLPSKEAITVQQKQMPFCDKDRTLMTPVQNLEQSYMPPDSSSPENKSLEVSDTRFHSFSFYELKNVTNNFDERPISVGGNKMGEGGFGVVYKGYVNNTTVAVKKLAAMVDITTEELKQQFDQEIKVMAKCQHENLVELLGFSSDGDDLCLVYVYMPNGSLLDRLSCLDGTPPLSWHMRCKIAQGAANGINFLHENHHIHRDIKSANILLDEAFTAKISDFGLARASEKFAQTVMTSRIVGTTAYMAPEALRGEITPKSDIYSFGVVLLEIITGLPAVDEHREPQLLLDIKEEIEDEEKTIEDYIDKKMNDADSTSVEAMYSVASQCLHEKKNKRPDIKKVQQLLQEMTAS", "test": "Inhibition of IRAK4 (unknown origin) at 10 uM"}, "Rattus norvegicus [10]": {"test_system": "Rattus norvegicus", "test": "Toxicity in 6-OHDA induced parkinsonian motor deficit Sprague-Dawley rat model assessed as induction of dyskinesia at 30 mg/kg, ip", "type": "organism-based", "details": "in vivo"}, "[11]": {"test": "Ratio of drug uptake in Sprague-Dawley rat brain at 10 mg/kg, ip to EC50 for rat mGlu4 receptor expressed in HEK293 cells", "how_it_was_run": "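Rats received a single ip or oral dose. Brain concentration was measured 30 min postdose, mean of 3 rats, and divided by the EC50 measured in cell lines overexpressing rat mGluR4.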"}, "[12]": {"test": "Ratio of drug level in C57BL/6 mouse brain to plasma at 2 mg/kg, iv administered as single dose measured after 30 mins by LC-MS/MS analysis", "type": "ADME, organism-based", "details": "read-out: BPR", "how_it_was_run": "(§1)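 Single iv dose, 1 mg/kg in rat or 2 mg/kg in mouse; plasma PK parameters derived; brain/plasma ratio taken at 1 h postdose (rat) or 30 min postdose (mouse). Mean of 3 rats; 2 mice for mouse Cmax and brain/plasma.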"}, "[13]": {"test": "Half life in Sprague-Dawley rat plasma at 10 mg/kg, ip administered as single dose by LC-MS/MS analysis", "type": "ADME, organism-based", "how_it_was_run": "(§2)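 Single dose ip (10 or 30 mg/kg, rat) or oral (10 mg/kg, rat or mouse); plasma Cmax, Tmax, half-life, AUC0−inf derived; brain concentration and brain/plasma ratio at 30 min postdose. Mean of 3 rats or 2 mice.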"}, "[14]": {"test": "Ratio of drug level in C57BL/6 mouse brain to plasma at 10 mg/kg, po after 30 mins post dose administered as single dose by LC-MS/MS analysis", "type": "ADME, organism-based", "details": "read-out: BPR", "how_it_was_run": "as §2"}, "[15]": {"test": "Drug uptake in Sprague-Dawley rat brain at 10 mg/kg, po after 30 mins post dose administered as single dose by LC-MS/MS analysis", "type": "ADME, organism-based", "details": "read-out: Drug uptake", "how_it_was_run": "(§3)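 Rats given a single oral dose of 10 mg/kg. The first plasma sample was taken at 15 min, and sampling continued to 24 h postdose. Brain was sampled at 30 min. Values are the mean (±SEM) of 3 rats.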"}, "[16]": {"test": "Ratio of drug level in Sprague-Dawley rat brain to plasma at 10 mg/kg, po after 30 mins post dose administered as single dose by LC-MS/MS analysis", "type": "ADME, organism-based", "details": "read-out: BPR", "how_it_was_run": "as §2"}, "[17]": {"test": "Drug uptake in Sprague-Dawley rat brain at 30 mg/kg, ip after 30 mins post dose administered as single dose by LC-MS/MS analysis", "type": "ADME, organism-based", "details": "read-out: Drug uptake", "how_it_was_run": "(§4)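 Rats dosed ip at 10 or 30 mg/kg. Plasma Cmax, Tmax, half-life and AUC0–inf were determined. Brain concentration was measured 30 min postdose, and brain/plasma ratio was taken at 30 min. Values are the mean (±SEM) of 3 rats.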"}, "[18]": {"test": "Cmax in Sprague-Dawley rat plasma at 30 mg/kg, ip administered as single dose by LC-MS/MS analysis", "type": "ADME, organism-based", "parameters": "dose 30 mg/kg, route intraperitoneal", "how_it_was_run": "as §4"}, "Brain [19]": {"test_system": "Brain", "test": "Fraction unbound in Sprague-Dawley rat brain at 30 mg/kg, ip after 60 mins", "type": "ADME, organism-based", "details": "in vivo, 1 h"}, "[20]": {"test": "AUC (0 to infinity) in C57BL/6 mouse at 2 mg/kg, iv administered as single dose by LC-MS/MS analysis", "type": "ADME, organism-based", "parameters": "dose 2 mg/kg, time infinity, route intravenous", "details": "in vivo"}, "[21]": {"biological_target": "Amine oxidase [flavin-containing] B (Homo sapiens, UniProt P27338)", "sequence (P27338 whole entry)": "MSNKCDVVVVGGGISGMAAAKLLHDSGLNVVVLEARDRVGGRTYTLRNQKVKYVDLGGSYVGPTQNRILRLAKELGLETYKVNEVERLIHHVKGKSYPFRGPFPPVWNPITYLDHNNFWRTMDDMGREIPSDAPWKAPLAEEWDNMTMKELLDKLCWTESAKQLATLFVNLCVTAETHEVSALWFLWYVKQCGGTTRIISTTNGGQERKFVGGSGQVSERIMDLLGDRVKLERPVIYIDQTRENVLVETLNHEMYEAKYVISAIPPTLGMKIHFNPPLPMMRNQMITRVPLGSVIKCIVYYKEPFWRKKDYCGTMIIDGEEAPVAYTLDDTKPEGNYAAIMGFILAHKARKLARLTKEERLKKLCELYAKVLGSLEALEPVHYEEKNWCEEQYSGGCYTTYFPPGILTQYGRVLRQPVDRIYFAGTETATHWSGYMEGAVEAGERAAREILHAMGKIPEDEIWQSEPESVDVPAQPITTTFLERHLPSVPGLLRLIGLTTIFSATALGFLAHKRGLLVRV", "test": "Activity at MAO-B (unknown origin) up to 10 uM", "type": "ADME"}, "[22]": {"test": "Ratio of drug uptake in Sprague-Dawley rat brain to plasma at 30 mg/kg, ip after 30 to 60 mins", "type": "ADME, organism-based", "details": "read-out: BPR", "how_it_was_run": "(§5)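 Rats dosed 30 mg/kg ip; plasma sampled over time, brain measured at 30 and 60 min; brain/plasma ratio averaged over 30 and 60 min.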"}, "[23]": {"test": "Ratio of fraction unbound in Sprague-Dawley rat brain at 30 mg/kg, ip after 60 mins to EC50 for rat mGlu4 receptor expressed in HEK293 cells"}, "[24]": {"test": "Drug uptake in Sprague-Dawley rat brain at 30 mg/kg, ip after 120 mins", "type": "ADME, organism-based", "details": "read-out: Drug uptake"}, "Mus musculus": {"test_system": "Mus musculus", "test": "Half life in C57BL/6 mouse at 2 mg/kg, iv administered as single dose by LC-MS/MS analysis", "type": "ADME, organism-based", "details": "in vivo", "how_it_was_run": "as §1"}, "[25]": {"test": "Plasma concentration in Sprague-Dawley rat at 30 mg/kg, ip after 120 mins", "type": "ADME, organism-based", "how_it_was_run": "as §5"}, "[26]": {"test": "Drug uptake in Sprague-Dawley rat brain at 30 mg/kg, ip after 60 mins", "type": "ADME, organism-based", "details": "read-out: Drug uptake"}, "[27]": {"test": "Ratio of fraction unbound in Sprague-Dawley rat brain at 30 mg/kg, ip after 30 mins to EC50 for rat mGlu4 receptor expressed in HEK293 cells"}, "[28]": {"test": "Tmax in C57BL/6 mouse plasma at 10 mg/kg, po administered as single dose by LC-MS/MS analysis", "type": "ADME, organism-based", "how_it_was_run": "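Single-dose plasma PK after ip (10 or 30 mg/kg) or oral (10 mg/kg) dosing in rats, and oral 10 mg/kg dosing in mice. […] Values are mean ±SEM of 3 rats or 2 mice.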"}, "Rattus norvegicus [29]": {"test_system": "Rattus norvegicus", "test": "Toxicity in 6-OHDA induced parkinsonian motor deficit Sprague-Dawley rat model assessed as induction of overacting rearing behavior up to 30 mg/kg, ip in presence of L-dopa", "type": "organism-based", "details": "in vivo"}, "Plasma": {"test_system": "Plasma", "test": "Drug level in Sprague-Dawley rat plasma at 10 mg/kg, po administered as single dose measured at 24 hrs post dose by LC-MS/MS analysis", "type": "ADME, organism-based", "details": "in vivo", "how_it_was_run": "as §3"}, "Rattus norvegicus [30]": {"test_system": "Rattus norvegicus", "test": "Toxicity in 6-OHDA induced parkinsonian motor deficit Sprague-Dawley rat model assessed as induction of overacting rearing behavior up to 30 mg/kg, ip", "type": "organism-based", "details": "in vivo"}, "[31]": {"test": "Cmax in Sprague-Dawley rat plasma at 10 mg/kg, ip administered as single dose by LC-MS/MS analysis", "type": "ADME, organism-based", "parameters": "dose 10 mg/kg, route intraperitoneal", "how_it_was_run": "as §4"}, "Brain [32]": {"test_system": "Brain", "test": "Fraction unbound in Sprague-Dawley rat brain at 30 mg/kg, ip after 120 mins", "type": "ADME, organism-based", "details": "in vivo, 2 h"}}, "note": "The source made the active and inactive calls. The rule behind the calls is not given here."}
{"smiles": "O/N=c1\\cc(-c2cc3cccn3cn2)oc2ccc(OCCN3CCOCC3)cc12", "note": "[listing 1 of 2 here]", "values": [{"measurement": "Activity", "setting": "Rattus norvegicus [1]", "result": "inactive"}, {"measurement": "Activity", "setting": "[2]", "result": "inactive"}, {"measurement": "inhibition", "setting": "[3]", "result": 64, "unit": "%"}, {"measurement": "Activity", "setting": "[4]", "result": "inactive"}, {"measurement": "Activity", "setting": "[5]", "result": "inactive"}, {"measurement": "Activity", "setting": "[6]", "result": "inactive"}, {"measurement": "Emax", "setting": "[7]", "result": 77, "unit": "%"}, {"measurement": "Selectivity ratio", "setting": "Homo sapiens", "result": 13}, {"measurement": "Activity", "setting": "[8]", "result": "inactive"}, {"measurement": "inhibition", "setting": "[9]", "result": "inactive"}]}
{"smiles": "O/N=c1\\cc(-c2cc3cccn3cn2)oc2ccc(OCCN3CCOCC3)cc12", "note": "[listing 2 of 2 here]", "values": [{"measurement": "Activity", "setting": "Rattus norvegicus [10]", "result": "Non-Toxic"}, {"measurement": "Ratio", "setting": "[11]", "result": 3.6}, {"measurement": "Kp at 0.5 h", "setting": "[12]", "result": 3.6}, {"measurement": "half-life", "setting": "[13]", "result": 240, "unit": "min"}, {"measurement": "Kp at 0.5 h", "setting": "[14]", "result": 1.7}, {"measurement": "concentration at 0.5 h", "setting": "[15]", "result": 454, "unit": "ng/g"}, {"measurement": "Kp at 0.5 h", "setting": "[16]", "result": 2.3}, {"measurement": "concentration at 0.5 h", "setting": "[17]", "result": 22800, "unit": "ng/g"}, {"measurement": "Cmax", "setting": "[18]", "result": 9320, "unit": "ng/mL"}, {"measurement": "Drug uptake(free)", "setting": "Brain [19]", "result": 91, "unit": "ng/g"}, {"measurement": "AUC(0-inf)", "setting": "[20]", "result": 269, "unit": "ng·h/mL"}, {"measurement": "Activity", "setting": "[21]", "result": "Not Active"}, {"measurement": "Kp", "setting": "[22]", "result": 3.25}, {"measurement": "Ratio", "setting": "[23]", "result": 7.6}, {"measurement": "concentration at 2 h", "setting": "[24]", "result": 1740, "unit": "ng/g"}, {"measurement": "t1/2", "setting": "Mus musculus", "result": 12, "unit": "min"}, {"measurement": "concentration at 2 h", "setting": "[25]", "result": 535, "unit": "ng/mL"}, {"measurement": "concentration at 1 h", "setting": "[26]", "result": 12000, "unit": "ng/g"}, {"measurement": "Ratio", "setting": "[27]", "result": 14.5}, {"measurement": "Tmax", "setting": "[28]", "result": 30, "unit": "min"}, {"measurement": "Activity", "setting": "Rattus norvegicus [29]", "result": "Non-Toxic"}, {"measurement": "Drug uptake", "setting": "Plasma", "result": "2 to 10", "unit": "%"}, {"measurement": "Activity", "setting": "Rattus norvegicus [30]", "result": "Non-Toxic"}, {"measurement": "Cmax", "setting": "[31]", "result": 1500, "unit": "ng/mL"}, {"measurement": "Drug uptake(free)", "setting": "Brain [32]", "result": 13, "unit": "ng/g"}]}
